Measurements from publication PMC2688442 (Analytical biochemistry, 2009).

Assays:
293T/nNOS cells = format: cell-based; details: for Cell health after treatment: 293T/nNOS cells during the period of A23187 stimulation; for Cytotoxicity: by visual inspection under a microscope; for Inhibition of cell growth: experimental conditions of the inhibition assay
[1] = system: nNOS over eNOS in rat tissue; details: cited from earlier work
nNOS over eNOS = details: cited from earlier work
nNOS in 293T/nNOS cells = assay: Activation of nNOS in 293T/nNOS cells by A23187; format: cell-based, rat; details: A23187 5 μM, after the 8 h-incubation, deduced from Fig. 1C
Outline: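 HEK 293T cells stably transfected with rat nNOS cDNA (lipofection, Geneticin 0.8 mg/ml selection, single-cell cloning, highest-expressing clone), maintained in DMEM with 0.4 mg/ml Geneticin. At ~80% confluence, cells were exposed to 5 μM A23187 or left untreated, alongside WT 293T cells ± A23187. Nitrite in the culture medium was measured by Griess reagent at different times.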

Compound | Cell health after treatment (293T/nNOS cells) | Cytotoxicity (293T/nNOS cells; 293T/nNOS cells) | Inhibition of cell growth (293T/nNOS cells; 293T/nNOS cells) | also measured
N=C(NCCC[C@H](N)C(=O)O)N[N+](=O)[O-] [NNA, N^ω-Nitro-L-arginine] | remained healthy |  |  | Cell death (293T/nNOS cells; 293T/nNOS cells under the experimental conditions of the inhibition assay): No cell death was observed
Cc1cc(N)nc(CC2CNCC2NCCNCCc2cccc(F)c2)c1 (centres unmarked) [compound 3, N-[4-(6-amino-4-methylpyridin-2-ylmethyl)pyrrolidin-3-yl]-N′-(3-fluorophenylethyl) ethane-1,2-diamine] |  | no obvious cytotoxicity | Neither compound 3 nor AR-R17477 inhibited cell growth | 
CSC(N)=NCCC[C@H](N)C(=O)O [Me-TC, S-methyl-L-thiocitrulline] |  |  |  | Inhibition of nNOS over eNOS in rat tissue (in words) [1]: better than Et-TC
CCSC(N)=NCCC[C@H](N)C(=O)O [Et-TC, S-ethyl-L-thiocitrulline] |  |  |  | Selectivity in vitro for nNOS inhibition over eNOS (in words) (nNOS over eNOS): more selective
N=C(Nc1ccc(CCNCc2cccc(Cl)c2)cc1)c1cccs1 [AR-R17477] | remained healthy | no obvious cytotoxicity | Neither compound 3 nor AR-R17477 inhibited cell growth | 
CNc1ccc2oc(C[C@H]3O[C@@]4(CC[C@H]3C)O[C@H]([C@H](C)C(=O)c3ccc[nH]3)[C@H](C)C[C@H]4C)nc2c1C(=O)O [A23187] |  |  |  | Cell death with A23187 stimulation (293T/nNOS cells; 293T/nNOS cells, after 10 h with A23187): no obvious cell death; Nitrite concentration (nNOS in 293T/nNOS cells): ~ 18 μM
